Experimental data: ChEMBL document CHEMBL5058577, “EUbOPEN Chemogenomics Library 2 (Multiplex)” (2022)

Tested on: HEK-293T
Assay: Multiplex assay against HEK293T
Assay type: toxicity, cell-based
Details: human
Method in brief: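 Tubulin, mitochondrial-mass and membrane-permeability phenotypes are per cents of healthy-nucleus cells. Cells were gated by CellPathfinder machine learning into Hoechst high-intensity objects or normal cells, normal cells into healthy, pyknosed or fragmented nuclei, and pyknosed cells into mitotic or apoptotic. Before that, live cells stained at seeding with Hoechst33342, BioTracker Green Microtubule Cytoskeleton Dye, MitoTracker Red and Annexin V Alexa Fluor 680 were imaged on a CQ1 microscope at 37°C and 5% CO2 after compound addition.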

[1] = 12 h, 1 µM, compound concentration 1 uM, replicate 1
[2] = 12 h, 1 µM, compound concentration 1 uM, replicate 2
[3] = 12 h, 10 µM, compound concentration 10 uM, replicate 1
[4] = 12 h, 10 µM, compound concentration 10 uM, replicate 2
[5] = 24 h, 1 µM, compound concentration 1 uM, replicate 1
[6] = 24 h, 1 µM, compound concentration 1 uM, replicate 2
[7] = 24 h, 10 µM, compound concentration 10 uM, replicate 1
[8] = 24 h, 10 µM, compound concentration 10 uM, replicate 2
[9] = 48 h, 1 µM, compound concentration 1 uM, replicate 1
[10] = 48 h, 1 µM, compound concentration 1 uM, replicate 2
[11] = 48 h, 10 µM, compound concentration 10 uM, replicate 1
[12] = 48 h, 10 µM, compound concentration 10 uM, replicate 2

CC(C)c1noc(N2CCC(COc3ccc(-c4ccc(S(C)(=O)=O)cc4)nc3)CC2)n1 [GSK-1292263]
Population Apoptotic (%) [1]: 37%
Population Fragmented Nuclei (%) [1]: 8%
Population Healthy Nuclei (%) [1]: 78%
Population Hoechst High Intensity Objects (%) [1]: 5%
Population Membrane Permeable-Phenotype (%) [1]: 0%
Population Mitochondria Different-Phenotype (%) [1]: 42%
Population Mitotic Cells (%) [1]: 62%
Population Normal (%) [1]: 94%
Population Pyknosed Nuclei (%) [1]: 12%
Population Tubulin-Different-Phenotype (%) [1]: 32%
Total Cell Count [1]: 440
Population Apoptotic (%) [2]: 25%
Population Fragmented Nuclei (%) [2]: 6%
Population Healthy Nuclei (%) [2]: 86%
Population Hoechst High Intensity Objects (%) [2]: 6%
Population Mitochondria Different-Phenotype (%) [2]: 53%
Population Mitotic Cells (%) [2]: 74%
Population Normal (%) [2]: 93%
Population Pyknosed Nuclei (%) [2]: 7%
Population Tubulin-Different-Phenotype (%) [2]: 13%
Total Cell Count [2]: 522
Population Apoptotic (%) [3]: 50%
Population Fragmented Nuclei (%) [3]: 6%
Population Healthy Nuclei (%) [3]: 71%
Population Hoechst High Intensity Objects (%) [3]: 13%
Population Membrane Permeable-Phenotype (%) [3]: 0%
Population Mitochondria Different-Phenotype (%) [3]: 69%
Population Mitotic Cells (%) [3]: 50%
Population Normal (%) [3]: 86%
Population Pyknosed Nuclei (%) [3]: 22%
Population Tubulin-Different-Phenotype (%) [3]: 55%
Total Cell Count [3]: 311
Population Apoptotic (%) [4]: 43%
Population Fragmented Nuclei (%) [4]: 7%
Population Healthy Nuclei (%) [4]: 78%
Population Hoechst High Intensity Objects (%) [4]: 16%
Population Mitochondria Different-Phenotype (%) [4]: 77%
Population Mitotic Cells (%) [4]: 56%
Population Normal (%) [4]: 83%
Population Pyknosed Nuclei (%) [4]: 13%
Population Tubulin-Different-Phenotype (%) [4]: 40%
Total Cell Count [4]: 279
Population Apoptotic (%) [5]: 23%
Population Fragmented Nuclei (%) [5]: 8%
Population Healthy Nuclei (%) [5]: 78%
Population Hoechst High Intensity Objects (%) [5]: 5%
Population Membrane Permeable-Phenotype (%) [5]: 0%
Population Mitochondria Different-Phenotype (%) [5]: 27%
Population Mitotic Cells (%) [5]: 76%
Population Normal (%) [5]: 94%
Population Pyknosed Nuclei (%) [5]: 12%
Population Tubulin-Different-Phenotype (%) [5]: 25%
Total Cell Count [5]: 545
Population Apoptotic (%) [6]: 25%
Population Fragmented Nuclei (%) [6]: 7%
Population Healthy Nuclei (%) [6]: 82%
Population Hoechst High Intensity Objects (%) [6]: 3%
Population Mitochondria Different-Phenotype (%) [6]: 29%
Population Mitotic Cells (%) [6]: 74%
Population Normal (%) [6]: 96%
Population Pyknosed Nuclei (%) [6]: 9%
Population Tubulin-Different-Phenotype (%) [6]: 9%
Total Cell Count [6]: 608
Population Apoptotic (%) [7]: 64%
Population Fragmented Nuclei (%) [7]: 8%
Population Healthy Nuclei (%) [7]: 79%
Population Hoechst High Intensity Objects (%) [7]: 8%
Population Membrane Permeable-Phenotype (%) [7]: 0%
Population Mitochondria Different-Phenotype (%) [7]: 58%
Population Mitotic Cells (%) [7]: 35%
Population Normal (%) [7]: 91%
Population Pyknosed Nuclei (%) [7]: 12%
Population Tubulin-Different-Phenotype (%) [7]: 49%
Total Cell Count [7]: 384
Population Apoptotic (%) [8]: 46%
Population Fragmented Nuclei (%) [8]: 11%
Population Healthy Nuclei (%) [8]: 74%
Population Hoechst High Intensity Objects (%) [8]: 10%
Population Mitochondria Different-Phenotype (%) [8]: 59%
Population Mitotic Cells (%) [8]: 53%
Population Normal (%) [8]: 89%
Population Pyknosed Nuclei (%) [8]: 13%
Population Tubulin-Different-Phenotype (%) [8]: 28%
Total Cell Count [8]: 354
Population Apoptotic (%) [9]: 22%
Population Fragmented Nuclei (%) [9]: 10%
Population Healthy Nuclei (%) [9]: 81%
Population Hoechst High Intensity Objects (%) [9]: 3%
Population Membrane Permeable-Phenotype (%) [9]: 1%
Population Mitochondria Different-Phenotype (%) [9]: 23%
Population Mitotic Cells (%) [9]: 77%
Population Normal (%) [9]: 96%
Population Pyknosed Nuclei (%) [9]: 8%
Population Tubulin-Different-Phenotype (%) [9]: 14%
Total Cell Count [9]: 865
Population Apoptotic (%) [10]: 23%
Population Healthy Nuclei (%) [10]: 83%
Population Hoechst High Intensity Objects (%) [10]: 1%
Population Mitochondria Different-Phenotype (%) [10]: 14%
Population Mitotic Cells (%) [10]: 76%
Population Normal (%) [10]: 98%
Population Pyknosed Nuclei (%) [10]: 5%
Population Tubulin-Different-Phenotype (%) [10]: 10%
Total Cell Count [10]: 882
Population Apoptotic (%) [11]: 32%
Population Fragmented Nuclei (%) [11]: 10%
Population Healthy Nuclei (%) [11]: 79%
Population Hoechst High Intensity Objects (%) [11]: 10%
Population Membrane Permeable-Phenotype (%) [11]: 0%
Population Mitochondria Different-Phenotype (%) [11]: 50%
Population Mitotic Cells (%) [11]: 67%
Population Normal (%) [11]: 89%
Population Pyknosed Nuclei (%) [11]: 9%
Population Tubulin-Different-Phenotype (%) [11]: 28%
Total Cell Count [11]: 506
Population Apoptotic (%) [12]: 30%
Population Fragmented Nuclei (%) [12]: 13%
Population Healthy Nuclei (%) [12]: 78%
Population Hoechst High Intensity Objects (%) [12]: 5%
Population Mitochondria Different-Phenotype (%) [12]: 37%
Population Mitotic Cells (%) [12]: 69%
Population Normal (%) [12]: 94%
Population Pyknosed Nuclei (%) [12]: 8%
Population Tubulin-Different-Phenotype (%) [12]: 18%
Total Cell Count [12]: 595
